Test results taken from ChEMBL document CHEMBL3779798, “Novel seleno- and thio-urea derivatives with potent in vitro activities against several cancer cell lines” (Eur J Med Chem, 2016).
pIC50: −log10 of the molar value. Active and inactive are the calls of the source. The rule behind the calls is not given here.

What was measured:
HCT-116 [1] = test: Induction of apoptosis in human HCT116 cells assessed as viable cells at 2.5 uM after 24 hrs by annexin-V staining based flow cytometry analysis (reference value: 90.38%); type: functional; conditions: HCT-116, 24 h, read-out: Activity
RKO [2] = test: Anticancer activity against human RKO cells assessed as inhibition of cell growth after 48 hrs by MTT assay; type: functional, cell-based
How it was run: (§1)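 MTT assay at 3,000 cells/well. Cells treated with DMSO or seven concentrations from 0.5 to 50 µM for 24, 48 or 72 h. MTT added 3 h before the end point; formazan dissolved in DMSO and read at 570 and 630 nm. IC50 is the concentration giving 50% growth inhibition. Media: PANC-1, BxPC3 and 1205Lu in DMEM; DU145 and A549 in RPMI 1640; HT29, HCT116 and RKO in McCoy's 5A, all with 10% FBS and pen/strep, at 37 °C and 5% CO2.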

[3] = Anticancer activity against human PANC1 cells assessed as inhibition of cell growth after 72 hrs by MTT assay; type: functional, cell-based; conditions: PANC-1, 72 h; how it was run: as §1
[4] = Anticancer activity against human BxPC3 cells assessed as inhibition of cell growth after 48 hrs by MTT assay; type: functional, cell-based; conditions: BXPC-3, 48 h; how it was run: as §1
HCT-116 [5] = test: Induction of apoptosis in human HCT116 cells assessed as early apoptotic cells at 2.5 uM after 24 hrs by caspase3/7 reagent based flow cytometry (reference value: 5.18%); type: functional
HCT-116 [6] = test: Induction of apoptosis in human HCT116 cells assessed as late apoptotic cells at 5 uM after 24 hrs by caspase3/7 reagent based flow cytometry (reference value: 2.28%); type: functional
[7] = Anticancer activity against human 1205 Lu cells assessed as inhibition of cell growth after 72 hrs by MTT assay; type: functional, cell-based; how it was run: as §1
HCT-116 [8] = test: Decrease in whole PARP level in human HCT116 cells at 0.5 to 5 uM after 24 hrs by western blot analysis; type: functional, cell-based
How it was run: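 HCT116 cells (6 × 10^5/well) treated for 24 h. Whole-cell lysates made in RIPA buffer with phosphatase and protease inhibitors and PMSF, cleared at 15,000 g, resolved by SDS-PAGE and transferred to PVDF. Blots probed overnight in the cold with primary antibodies, then peroxidase-linked secondaries, and detected by ECL; β-actin antibody used.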

HCT-116 [9] = test: Induction of apoptosis in human HCT116 cells assessed as late apoptotic cells after 24 hrs by annexin-V staining based flow cytometry analysis; type: functional, cell-based
HCT-116 [10] = test: Induction of apoptosis in human HCT116 cells assessed as early apoptotic cells at 1 uM after 24 hrs by annexin-V staining based flow cytometry analysis (reference value: 7.84%); type: functional
[11] = Induction of cell death in human HCT116 cells at 5 uM after 24 hrs by calcein-AM and ethidium homodimer-1 staining based flow cytometry analysis (reference value: 1.1%); type: functional, HCT-116
RKO [12] = test: Potency index, ratio IC50 of 5-FU to IC50 of compound for anticancer activity against human RKO cells; type: functional
How it was run: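 Colon lines (McCoy's 5A, 10% FBS, penicillin/streptomycin, 37 °C, 5% CO2) seeded at 3,000 cells/well and exposed 24, 48 or 72 h to DMSO or seven concentrations across 0.5–50 µM. MTT added 3 h before end; formazan dissolved in DMSO, absorbance read at 570 and 630 nm. IC50 (50% growth inhibition) from curve fitting; index is the 5-FU IC50 divided by the compound IC50.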

HCT-116 [13] = test: Induction of apoptosis in human HCT116 cells assessed as necrotic cells at 2.5 uM after 24 hrs by caspase3/7 reagent based flow cytometry (reference value: 4.14%); type: functional
HCT-116 [14] = test: Decrease in number of viable cells in human HCT116 cells at 5 uM after 24 hrs by calcein-AM and ethidium homodimer-1 staining based flow cytometry analysis (reference value: 94.9%); type: functional
HCT-116 [15] = test: Reduction in Bcl2 level in human HCT116 cells after 24 hrs by western blot analysis; type: functional, cell-based
How it was run: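 HCT116 cells (6 × 10^5/well) treated with rising concentrations for 24 h. Lysed in RIPA with phosphatase and protease inhibitors and PMSF, cleared at 15,000 g for 10 min. Lysates resolved by SDS-PAGE, transferred to PVDF, probed overnight in the cold with primary antibodies, then peroxidase-linked secondary for 1–4 h at room temperature, detected by ECL; β-actin antibody used.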

HCT-116 [16] = test: Induction of apoptosis in human HCT116 cells assessed as viable cells at 2.5 uM after 24 hrs by caspase3/7 reagent based flow cytometry (reference value: 88.4%); type: functional; conditions: HCT-116, 24 h, read-out: Activity
HT-29 [17] = test: Anticancer activity against human HT-29 cells assessed as inhibition of cell growth after 48 hrs by MTT assay; type: functional, cell-based; conditions: HT-29, 48 h; how it was run: as §1
HCT-116 [18] = test: Induction of apoptosis in human HCT116 cells assessed as late apoptotic cells at 1 uM after 24 hrs by caspase3/7 reagent based flow cytometry (reference value: 2.28%); type: functional
[19] = Anticancer activity against human 1205 Lu cells assessed as inhibition of cell growth after 48 hrs by MTT assay; type: functional, cell-based; how it was run: as §1
HT-29 [20] = test: Anticancer activity against human HT-29 cells assessed as inhibition of cell growth after 24 hrs by MTT assay; type: functional, cell-based; conditions: HT-29, 24 h; how it was run: as §1
HCT-116 [21] = test: Decrease in number of viable cells in human HCT116 cells at 2.5 uM after 24 hrs by calcein-AM and ethidium homodimer-1 staining based flow cytometry analysis (reference value: 94.9%); type: functional
[22] = Induction of cell death in human HCT116 cells at 1 uM after 24 hrs by calcein-AM and ethidium homodimer-1 staining based flow cytometry analysis (reference value: 1.1%); type: functional, HCT-116
A549 = test: Anticancer activity against human A549 cells assessed as inhibition of cell growth after 48 hrs by MTT assay; type: functional, cell-based; conditions: A549, 48 h; how it was run: as §1
HCT-116 [23] = test: Induction of apoptosis in human HCT116 cells assessed as necrotic cells at 5 uM after 24 hrs by caspase3/7 reagent based flow cytometry (reference value: 4.14%); type: functional
[24] = Anticancer activity against human 1205 Lu cells assessed as inhibition of cell growth after 24 hrs by MTT assay; type: functional, cell-based; how it was run: as §1
[25] = Anticancer activity against human DU145 cells assessed as inhibition of cell growth after 48 hrs by MTT assay; type: functional, cell-based; conditions: DU-145, 48 h; how it was run: as §1
HCT-116 [26] = test: Induction of apoptosis in human HCT116 cells assessed as viable cells at 1 uM after 24 hrs by caspase3/7 reagent based flow cytometry (reference value: 88.4%); type: functional; conditions: HCT-116, 24 h, read-out: Activity
HCT-116 [27] = test: Induction of apoptosis in human HCT116 cells assessed as late apoptotic cells at 1 uM after 24 hrs by annexin-V staining based flow cytometry analysis (reference value: 1.06%); type: functional
HCT-116 [28] = test: Induction of apoptosis in human HCT116 cells assessed as necrotic cells at 1 uM after 24 hrs by annexin-V staining based flow cytometry analysis (reference value: 0.72%); type: functional
[29] = Anticancer activity against human HCT116 cells assessed as inhibition of cell growth after 24 hrs by MTT assay; type: functional, cell-based; conditions: HCT-116, 24 h; how it was run: as §1
HCT-116 [30] = test: Induction of apoptosis in human HCT116 cells assessed as late apoptotic cells at 2.5 uM after 24 hrs by annexin-V staining based flow cytometry analysis (reference value: 1.06%); type: functional

Br.Br.N=C(N)[Se]Cc1nc2ccccc2nc1C[Se]C(=N)N
viability at 2.5 µM (HCT-116 [1]): 66.2%
pIC50 (RKO [2]): 5.72
pIC50 [3]: 5.70
pIC50 [4]: 5.54
Activity (HCT-116 [5]): 6.48%
Activity (HCT-116 [6]): 50.26%
pIC50 [7]: 5.66
Activity (HCT-116 [8]): Active
Activity (HCT-116 [9]): Dose-dependent effect
Activity (HCT-116 [10]): 19.44%
Activity [11]: 19.3%
Ratio IC50 (RKO [12]): >50
Activity (HCT-116 [13]): 2.78%
Activity (HCT-116 [14]): 73.4%
Activity (HCT-116 [15]): Dose-dependent effect
viability at 2.5 µM (HCT-116 [16]): 85%
pIC50 (HT-29 [17]): 5.39
Activity (HCT-116 [18]): 2.64%
pIC50 [19]: 5.55
pIC50 (HT-29 [20]): 5.30
Activity (HCT-116 [21]): 92.2%
Activity [22]: 0.7%
pIC50 (A549): 5.70
Activity (HCT-116 [23]): 5.96%
pIC50 [24]: 5.48
pIC50 [25]: 5.55
viability at 1 µM (HCT-116 [26]): 87%
Activity (HCT-116 [27]): 2.28%
Activity (HCT-116 [28]): 0.2%
pIC50 [29]: 5.54
Activity (HCT-116 [30]): 11.64%
